Source: PubChem (The Scripps Research Institute Molecular Screening Center)
HTR2A ag: mouse Htr2a agonists via beta-arrestin recruitment, primary screen, cell-based, luminescence; CHO-K1 mHTR2A beta-arrestin complementation; percent of 30 µM serotonin response; activation, % at 7.6 µM; 360,000 compounds, 0.66% hits; AID 624169, 2012;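 active means activation above a run cutoff, the mean activation of all tested compounds plus 3 SD, cut at about 14% in these data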;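 further: 0% = plate median of compound wells and 100% = 30 µM serotonin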
AHR activator: AHR activators, primary screen, cell-based, luminescence, luciferase reporter, human. 320,000 compounds, 2.5% hits. activation, % at 5 µM. AHR-responsive luciferase reporter cells. Aryl hydrocarbon receptor (Homo sapiens), P35869; in the data active means activation above about 47%;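 further: 0% = vehicle wells and 100% = reference agonist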
GAA850 FXN act: FXN promoter activators, primary screen, cell-based, luciferase luminescence, HEK293 lucGAA850 | 360,000 compounds, 0.56% hits | HEK293 lucGAA850 FXN promoter luciferase reporter, 24 h; percent of 10 µM SAHA response | activation, % at 6 µM;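 active means activation above the average of all compounds screened plus 3 SD, cutoff fixed separately per campaign, cut at about 7.5% in these data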;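 further: 0% = DMSO wells and 100% = 10 µM SAHA wells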
MC4R barr agon: MC4R agonists recruiting beta-arrestin, primary screen, cell-based, luminescence, agonist arm of biased-ligand search | U2OS MC4R beta-arrestin complementation; percent of melanotan II response, DMSO zero | activation, % at 8.9 µM | 360,000 compounds, 0.98% hits | AID 540308, 2011;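 active means activation above a per-plate cutoff, the mean activation of sample wells on that plate plus 3 SD, cut at about 8% in these data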
Target sequence (P32245 whole entry, looked up): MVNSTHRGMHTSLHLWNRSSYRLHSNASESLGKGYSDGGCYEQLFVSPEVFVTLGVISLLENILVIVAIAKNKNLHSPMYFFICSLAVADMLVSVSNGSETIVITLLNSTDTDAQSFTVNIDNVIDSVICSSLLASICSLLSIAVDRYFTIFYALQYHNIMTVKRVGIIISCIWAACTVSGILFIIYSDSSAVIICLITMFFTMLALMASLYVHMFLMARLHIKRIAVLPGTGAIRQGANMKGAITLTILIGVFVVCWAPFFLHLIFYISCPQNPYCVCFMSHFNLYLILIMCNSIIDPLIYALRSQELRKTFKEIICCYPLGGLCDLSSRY
MC4R antag cAMP: MC4R antagonists of cAMP signaling, primary screen, cell-based, TR-FRET, antagonist arm of biased-ligand search | Melanocortin receptor 4 (Homo sapiens), P32245 | MC4R-expressing cells, MTII-stimulated cAMP, LANCE TR-FRET | AID 540295, 2011 | 360,000 compounds, 0.48% hits | inhibition, % at 6.5 µM;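 active means inhibition above its plate's cutoff, the mean of tested wells on that plate plus 3 SD, cut at about 29% in these data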;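 further: 0% = Melanotan II alone and 100% = Melanotan II plus saturating MCL0020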
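Assay system: U2OS cells stably expressing human melanocortin 4 receptor (MC4R) / Dosing: 6.5 µM / Timing: compound 30 min, challenge 1 h, detection 1 h / Measured by: Eu-cAMP/anti-cAMP TR-FRET, emission 671 nm / Replicates: singlicate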
Starred values were filed as active, the others as inactive; . = no result given. Only some compounds are listed: those with a hit (about 4.7% of all), similar ones and a draw of the others.

SMILES	HTR2A ag	AHR activator	GAA850 FXN act	MC4R barr agon	MC4R antag cAMP
Cn1c(N)c(C(=O)CSc2nn(-c3ccc(F)cc3)c(=S)s2)c(=O)n(C)c1=O	-3	0	-2	-3	6
COc1ccc(C(=O)Nc2nc3ccccc3c(=O)[nH]2)cc1	-2	74*	2	-1	5
Cc1ccc(C(=O)NC(=S)Nc2c(C)ccc3nsnc23)cc1	1	94*	2	-3	3
O=C(Nc1nc2c(s1)CCCC2)c1cc(-c2ccc3c(c2)OCO3)nc2ccccc12	.	57*	.	.	.
C=CCNc1ncnc2c1[nH]c1ccc(C)cc12	-1	105*	2	0	0
COc1ccc(CCNC(=O)CSCc2ccc([N+](=O)[O-])cc2)cc1	1	0	-1	-1	16
Cc1ccc(-c2c3c(nc4sc(C(N)=O)c(N)c24)CCC3)cc1	3	-4	-4	5	4
O=C(N/N=C/c1ccccn1)c1c[nH]c2ccccc12	-10	57*	2	0	0
O=C(Nc1nc(-c2cccc3ccccc23)cs1)c1cnccn1	-1	49*	2	7	6
CCn1ncc(Br)c1C(=O)Nc1sc2c(c1C(N)=O)CCC2	2	49*	2	3	-17
Cc1cccc(NC(=S)NC(=O)C2CC2)c1	0	8	0	-5	8
COc1ccc(C(=O)N2CCN(S(=O)(=O)c3ccc4c(c3)OCCO4)CC2)cc1OC	3	0	0	1	15
CCCCOc1ccc(C)cc1CN(CCO)CCO	-7	-1	0	0	1
O=C(CSc1n[nH]c(-c2cccs2)n1)NC1CCS(=O)(=O)C1 (centres undefined)	-2	32	1	-1	0
CC(C)[C@@H](CO)NC(=O)[C@H]1O[C@@H](n2cnc3c(N)ncnc32)[C@H](O)[C@@H]1O	2	.	.	.	.
S=C(Nc1cccc2ccccc12)Nc1cccc2ccccc12	-5	.	2	-2	-4
CCN(C(=O)CSc1nc2n[nH]c(C)c2c(=N)n1-c1ccc(Cl)c(C)c1)c1cccc(C)c1	1	24	-4	4	21
Cc1ccc(NP(=O)(c2ccc(N(C)C)cc2NC(=O)c2cccs2)N2CCOCC2)cc1 (centres undefined)	9	59*	2	1	0
O=c1oc2ccccc2cc1-c1nc(-c2cccs2)cs1	-4	62*	4	0	11
Cc1ccc(Oc2nc(-c3ccccc3)ncc2S(C)(=O)=O)cc1	-1	15	4	8.4*	-4
N/C(Cc1ccc(Cl)c(Cl)c1)=N\OC(=O)c1cccs1	-3	-2	0	8.6*	-7
COc1ccc(Br)cc1Cn1nnc(C(=O)Nc2ccc3c(c2)OCCO3)c1N	3	60*	0	-3	-15
COc1cccc(COc2ccccc2C2Nc3ccc(Br)cc3C(=O)N2NC(=O)c2ccncc2)c1 (centres undefined)	-7	52*	0	0	-1
C=CCC1(CC=C)CC(Cc2cnccn2)N(C(=O)OC(C)(C)C)C1 (centres undefined)	-1	.	1	2	-8
O=C(O)c1ccc(/C=N/n2cc(-c3ccccc3)[nH]c2=S)cc1	0	6	-3	-1	-1
SMILES	HTR2A ag	AHR activator	GAA850 FXN act	MC4R barr agon	MC4R antag cAMP
CNc1nc(N)c([N+](=O)[O-])c(Nc2cccc(Cl)c2)n1	-1	58*	6	-1	4
O=C(CN1CCCCC1)Nc1nnc(-c2ccc([N+](=O)[O-])cc2)s1	5	0	-3	0	17
Nc1cc(Cl)nc(N/N=C/c2ccc([N+](=O)[O-])cc2)n1	-1	5	3	-2	-10
COc1ccc(NCc2nc3ccccc3n2C)cc1	4	53*	5	-2	8
O=c1[nH]c(CSc2ncccn2)nc2c1cnn2-c1ccccc1	0	119*	1	2	-8
O=c1c2ccccc2nc(SCc2ccccc2)n1Cc1ccco1	-5	1	-1	-1	0
CC1CCc2c(sc(NC(=O)c3ccc(N4C(=O)CCC4=O)cc3)c2C(N)=O)C1 (centres undefined)	-3	-4	1	-1	21
O=C(Nc1cccc(Cl)c1Cl)c1ccc(-c2ccccc2)cc1	-4	65*	4	4	-1
Cc1ccc2nc(N(CCCN(C)C)C(=O)c3ccc(S(=O)(=O)N4CCc5ccccc5C4)cc3)sc2c1	-7	-7	-5	8.7*	8
Nc1ccccc1SC(CC(=O)c1ccccc1)c1cccc([N+](=O)[O-])c1 (centres undefined)	4	.	11*	-1	-6
Cc1cc(C)c2c(-n3cccc3)c(NC(=O)OC(C)C)sc2n1	2	66*	0	-2	5
CCN(c1cccc(C)c1)S(=O)(=O)c1cc2c3c(c1)CCC(=O)N3CCC2	1	-2	0	0	0
O=C(CC1C=CCC1)Nc1ccccc1 (centres undefined)	1	.	3	-2	-2
CC(C)(C)CC(=O)Nc1nnc(-c2cccs2)s1	5	50*	2	1	0
c1ccc(COc2cncc(-c3cccnc3)c2)cc1	5	16	4	0	0
Cc1cc(C)cc(OCCCn2ccnc2)c1	0	37	0	2	10
CC(=O)c1sc(N/N=C\c2ccc(N(C)C)cc2)nc1C	-4	57*	6	5	-5
CC(C)(C)OC(=O)NCc1ccc(CNC(=O)c2[nH]cnc2C(=O)Nc2ccccc2F)cc1	-3	.	2	9.3*	-1
CCn1cc(C2=NC(CC(C)C)CO2)c2ccccc21 (centres undefined)	-5	67*	4	0	1
CC(OC(=O)c1cccnc1SCc1cc(=O)n2ccccc2n1)c1ccccn1 (centres undefined)	1	73*	0	-1	1
O=S(=O)(c1cccc2cccnc12)N1CCc2ccccc21	0	0	0	-1	-8
CCC(C)Cn1cnc2c(SCc3ccccc3F)nc(N)nc21 (centres undefined)	-4	.	5	-1	-4
CCCCNC(=O)/C=C1\Sc2ccccc2NC1=O	-5	2	4	-2	13
COc1ccc(N(CCCN2C(=O)c3cccc4cccc(c34)C2=O)C(=O)c2cccnc2)cc1	0	75*	2	11*	-25
COc1ccc(C2=NN(C(=O)c3ccco3)C(c3ccco3)C2)cc1OC (centres undefined)	13	2	0	2	-3
Cc1ccc(Cl)cc1NC(=O)NCc1cccnc1	-10	.	-1	-2	11
[O-]/C(=C(\C(=S)Nc1cccc2ccccc12)[n+]1ccccc1)c1ccc(Cl)s1	-2	73*	-1	-2	6
